Reference: ChEMBL document CHEMBL2062369, “¹²⁵I-radiolabeled morpholine-containing arginine-glycine-aspartate (RGD) ligand of αvβ₃ integrin as a molecular imaging probe for angiogenesis” (J Med Chem, 2012)
Calls of active or inactive are those of the source. No cut-off for these calls is given here.

Columns and labels:
Mus musculus = assay: Biodistribution in non tumor bearing iv dosed mouse gallbladder after 120 mins by micro SPECT-CT analysis; assay type: ADME, organism-based, Gall bladder; settings: in vivo, 2 h
Thyroid gland = assay: Biodistribution in non tumor bearing iv dosed mouse thyroid after 24 hrs by micro SPECT-CT analysis; assay type: ADME, organism-based; settings: in vivo
[1] = Drug uptake in human A375M cells xenografted in mouse tumor at 250 uCi, iv after 40 mins by micro SPECT-CT analysis in presence of c[RGD-(3'I-y)-(3R)-carboxymorpholine]; assay type: ADME, organism-based, Neoplasm; settings: in vivo
Summary of the method: (§1)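 SCID bg/bg mice bore s.c. shoulder grafts of 1 × 10⁶ A375 M cells plus 0.5 × 10⁶ TGFβ-activated HDF in PBS/Matrigel 1:1. Under anesthesia on a 37 °C bed, mice received 7–10 MBq tracer in 200 μL saline via tail vein. CT was acquired at 30 min, then SPECT from 40 min pi (20–36 keV window). Displacement runs got cold compound (18 mg/kg) 10 min before tracer. Tumor ROI was normalized to contralateral muscle as (TA−BA)/BA.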

[2] = Drug uptake in human A375M cells xenografted in SCID mouse tumor at 250 uCi, iv after 40 mins by micro SPECT-CT analysis; assay type: ADME, organism-based, Neoplasm; settings: in vivo; summary of the method: as §1
Kidney = assay: Biodistribution in non tumor bearing iv dosed mouse kidney after 120 mins by micro SPECT-CT analysis; assay type: ADME, organism-based; settings: in vivo, 2 h
Spleen = assay: Biodistribution in non tumor bearing iv dosed mouse spleen after 1 to 24 hrs by micro SPECT-CT analysis; assay type: ADME, organism-based; settings: in vivo
HDF [3] = assay: Inhibition of HDF adhesion to vitronectin at 0.1 to 10 uM after 30 mins by crystal violet staining method; assay type: functional; settings: Homo sapiens
Summary of the method: (§2)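 Wells coated overnight at 4 °C with fibronectin (1 μg/mL) or vitronectin (10 μg/mL), blocked with 1% BSA/PBS 1 h at 37 °C. Cells in serum-free medium were preincubated with ligand (final 0.1, 1 or 10 μM) 30 min at 37 °C, then seeded at 4–5 × 10⁴/well for 2 h at 37 °C. HUVEC were IL-1β (400 U/mL)-stimulated; melanoma runs included 2 mmol/L MnCl₂. Adherent cells were stained with crystal violet, read at 540 nm, triplicate, ≥3 repeats.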

HDF [4] = assay: Inhibition of HDF adhesion to fibronectin at 0.1 to 10 uM after 30 mins by crystal violet staining method; assay type: functional; settings: Homo sapiens; summary of the method: as §2
Integrin alpha-V/beta-3 [5] = molecular target: T1, Integrin alpha-V/beta-3 (Homo sapiens, UniProt P05106+P06756); assay: Inhibition of integrin alphaVbeta3 expressing human A375M cell adhesion to fibronectin at 0.1 to 10 uM after 30 mins by crystal violet staining method in presence of 2 mmol/L of MnCl2; assay type: protein-complex assay; summary of the method: as §2
HUVEC [6] = assay: Inhibition of IL-1beta-induced alphaV, beta3, beta5, alpha5, beta1, and alphavbeta3 expressing HUVEC adhesion to vitronectin at 0.1 to 10 uM after 30 mins by crystal violet staining method; assay type: functional, cell-based; settings: Homo sapiens; summary of the method: as §2
HUVEC [7] = assay: Inhibition of IL-1beta-induced alphav, beta3, beta5, alpha5, beta1 and alphavbeta3 expressing HUVEC adhesion to fibronectin at 0.1 to 10 uM after 30 mins by crystal violet staining method; assay type: functional, cell-based; settings: Homo sapiens; summary of the method: as §2
Integrin alpha-V/beta-3 [8] = molecular target: T1, Integrin alpha-V/beta-3; assay: Inhibition of integrin alphavbeta3 expressing human A375M cell adhesion to vitronectin at 0.1 to 10 uM after 30 mins by crystal violet staining method in presence of 2 mmol/L of MnCl2; assay type: protein-complex assay; summary of the method: as §2
Integrin alpha-V/beta-3 [9] = molecular target: T1, Integrin alpha-V/beta-3; assay: Displacement of [125I] echistatin from alphaVbeta3 integrin isolated from human placenta after 3 hrs by liquid scintillation counter
Target sequence in this assay (P05106 27-788 limits assumed): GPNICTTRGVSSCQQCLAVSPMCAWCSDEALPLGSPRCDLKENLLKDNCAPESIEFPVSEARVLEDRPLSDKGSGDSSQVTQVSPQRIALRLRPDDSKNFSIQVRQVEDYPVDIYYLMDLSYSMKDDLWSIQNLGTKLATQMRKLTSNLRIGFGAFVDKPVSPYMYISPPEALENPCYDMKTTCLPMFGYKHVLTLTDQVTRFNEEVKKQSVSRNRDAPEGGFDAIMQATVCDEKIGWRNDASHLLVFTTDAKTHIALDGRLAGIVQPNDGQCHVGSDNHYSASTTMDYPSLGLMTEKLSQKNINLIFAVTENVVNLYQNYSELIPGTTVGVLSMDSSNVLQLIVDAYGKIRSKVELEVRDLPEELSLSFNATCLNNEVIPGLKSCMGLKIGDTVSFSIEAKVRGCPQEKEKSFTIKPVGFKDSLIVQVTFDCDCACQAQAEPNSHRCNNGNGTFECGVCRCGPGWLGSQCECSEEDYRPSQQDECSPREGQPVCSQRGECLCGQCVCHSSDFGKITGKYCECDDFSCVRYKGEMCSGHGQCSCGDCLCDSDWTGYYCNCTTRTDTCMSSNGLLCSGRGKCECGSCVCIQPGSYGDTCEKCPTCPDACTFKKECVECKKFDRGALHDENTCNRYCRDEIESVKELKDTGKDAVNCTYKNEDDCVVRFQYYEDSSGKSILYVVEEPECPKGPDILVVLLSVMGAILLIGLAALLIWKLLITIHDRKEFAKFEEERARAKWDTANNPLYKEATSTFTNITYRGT
Target sequence in this assay (P06756 31-889 limits assumed): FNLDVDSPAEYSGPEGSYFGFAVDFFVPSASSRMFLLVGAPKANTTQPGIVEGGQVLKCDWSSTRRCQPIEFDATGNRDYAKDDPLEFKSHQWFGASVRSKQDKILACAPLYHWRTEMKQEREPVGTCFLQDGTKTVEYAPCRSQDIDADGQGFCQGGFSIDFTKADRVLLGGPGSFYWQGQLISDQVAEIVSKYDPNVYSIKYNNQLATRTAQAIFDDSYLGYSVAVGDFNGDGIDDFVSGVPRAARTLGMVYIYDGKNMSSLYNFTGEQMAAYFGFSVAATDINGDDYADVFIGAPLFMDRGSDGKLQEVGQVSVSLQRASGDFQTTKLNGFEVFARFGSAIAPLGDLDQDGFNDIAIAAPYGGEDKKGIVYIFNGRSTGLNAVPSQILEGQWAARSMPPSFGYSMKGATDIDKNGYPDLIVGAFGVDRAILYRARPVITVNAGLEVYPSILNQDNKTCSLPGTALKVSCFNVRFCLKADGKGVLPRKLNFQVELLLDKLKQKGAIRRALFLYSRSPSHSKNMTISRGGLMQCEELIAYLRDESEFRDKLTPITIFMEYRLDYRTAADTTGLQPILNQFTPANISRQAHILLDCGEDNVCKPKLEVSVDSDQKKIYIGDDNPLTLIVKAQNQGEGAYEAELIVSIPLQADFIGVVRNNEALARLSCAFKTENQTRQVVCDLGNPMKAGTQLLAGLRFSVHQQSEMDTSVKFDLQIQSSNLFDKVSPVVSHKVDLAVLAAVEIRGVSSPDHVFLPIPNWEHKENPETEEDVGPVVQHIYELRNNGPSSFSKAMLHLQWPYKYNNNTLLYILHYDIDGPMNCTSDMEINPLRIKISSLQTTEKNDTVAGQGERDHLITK
Target sequence in this assay (P06756 891-1048 limits assumed): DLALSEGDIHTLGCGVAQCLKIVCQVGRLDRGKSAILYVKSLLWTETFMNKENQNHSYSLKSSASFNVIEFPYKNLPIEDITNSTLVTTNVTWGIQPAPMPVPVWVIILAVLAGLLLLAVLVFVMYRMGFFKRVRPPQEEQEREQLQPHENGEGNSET

HUVEC [10] = assay: Antiangiogenic activity against HUVEC seeded on matrigel layer assessed as inhibition of capillary like tube formation at 0.01 uM to 10 uM after 16 to 18 hrs by microscopic analysis; assay type: functional, cell-based; settings: Homo sapiens

Which Drug uptake (Mus musculus) does the source give for N=C(N)NCCC[C@@H]1NC(=O)[C@H]2COCCN2C(=O)[C@@H](Cc2ccc(O)c([125I])c2)NC(=O)[C@H](CC(=O)O)NC(=O)CNC1=O here?
The Drug uptake was “Active”.

What about the Drug uptake (Thyroid gland) of the same molecule?
The Drug uptake was “Active”.

What about the Drug uptake [1] of the same molecule?
The Drug uptake was “Active”.

What about the Drug uptake [2] of the same molecule?
Its Drug uptake is “Active”.

What about the Drug uptake (Kidney) of the same molecule?
Its Drug uptake is “Active”.

And the Drug uptake (Spleen)?
Its Drug uptake is “Active”.

With N=C(N)NCCC[C@@H]1NC(=O)[C@H]2COCCN2C(=O)[C@@H](Cc2ccc(O)c(I)c2)NC(=O)[C@H](CC(=O)O)NC(=O)CNC1=O as the molecule, how does the inhibition (HDF [3]) read?
Its inhibition is “Active”.

And the inhibition (HDF [4])?
The inhibition was “Active”.

What about the inhibition (Integrin alpha-V/beta-3 [5]) of the same molecule?
The inhibition was “Active”.

And the inhibition (HUVEC [6])?
The inhibition was “Active”.

What about the inhibition (HUVEC [7]) of the same molecule?
The inhibition was “Active”.

And the inhibition (Integrin alpha-V/beta-3 [8])?
The inhibition was “Active”.

And the IC50 (Integrin alpha-V/beta-3 [9])?
The IC50 was 48 nM.

And the inhibition (HUVEC [10])?
The inhibition was “inactive”.

For N=C(N)NCCC[C@@H]1NC(=O)[C@H]2COCCN2C(=O)[C@@H](Cc2ccccc2)NC(=O)[C@H](CC(=O)O)NC(=O)CNC1=O, which inhibition (HDF [3]) is on record?
Its inhibition is “Active”.

What about the inhibition (HDF [4]) of the same molecule?
The inhibition was “Active”.

What about the inhibition (Integrin alpha-V/beta-3 [5]) of the same molecule?
The inhibition was “Active”.

What about the inhibition (HUVEC [6]) of the same molecule?
The inhibition was “Active”.

What about the inhibition (HUVEC [7]) of the same molecule?
Its inhibition is “Active”.

What about the inhibition (Integrin alpha-V/beta-3 [8]) of the same molecule?
The inhibition was “Active”.

And the inhibition (HUVEC [10])?
The inhibition was “inactive”.

For N=C(N)NCCC[C@@H]1NC(=O)[C@H]2COCCN2C(=O)[C@@H](Cc2ccc(O)cc2)NC(=O)[C@H](CC(=O)O)NC(=O)CNC1=O, which inhibition (HDF [3]) is on record?
Its inhibition is “Active”.

What about the inhibition (HDF [4]) of the same molecule?
The inhibition was “Active”.

And the inhibition (Integrin alpha-V/beta-3 [5])?
The inhibition was “Active”.

What about the inhibition (HUVEC [6]) of the same molecule?
Its inhibition is “Active”.

What about the inhibition (HUVEC [7]) of the same molecule?
The inhibition was “Active”.

And the inhibition (Integrin alpha-V/beta-3 [8])?
The inhibition was “Active”.

And the inhibition (HUVEC [10])?
The inhibition was “inactive”.
